# Measured values from paper PMC5469400 (Drug Metabolism and Disposition, 2017).
# How the values were obtained:
# [1] = system: coculture of hepatocytes and Kupffer cells (10:1); experiment: Extrapolation of in vitro DCF clearance to predicted hepatic clearance; assay type: in vitro ADME, human
# [2] = wells in the absence of cells, concentration monitored over 24 hours
# [3] = system: acute phase proteins (APPs); experiment: iTRAQ 8plex quantitation of acute phase proteins in conditioned medium; assay type: cell-based, human; settings: day 7; normalized to untreated control; drug 440 μM DCF, LPS 1 µg/ml
# Summary of the method: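 Day 7 conditioned medium from perfused human hepatocyte–Kupffer cell cocultures treated with test compound (440 μM), LPS (1 µg/ml) or both. Albumin depleted; 100 μg protein reduced (2 mM TCEP, 37°C, 30 min), blocked (10 mM MMTS, 1 h) and trypsin-digested (1:40 w/w, 37°C overnight). Peptides iTRAQ-8plex labelled (3 h, RT), then C18-cleaned. Values are ln2 ratios versus untreated control (combined treatment versus LPS).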
# [4] = system: primary hepatocyte–Kupffer cell cocultures; experiment: WST-1 cell viability in the LiverChip, repeat dosing; assay type: cell-based; settings: Homo sapiens, read-out: IC50 (cell viability, WST-1)
# Summary of the method: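 Perfused LiverChip cocultures of cryopreserved primary human hepatocytes and Kupffer cells (10:1, 600,000 cells/well; post-thaw viability >85%). Test compound in DMSO (0.5% v/v final) dosed from day 5. Medium and fresh compound replaced every 48 h. Viability measured by WST-1; mean of two replicates.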
# [5] = cited from earlier work
# [6] = system: bile acid production in 3D liver coculture; experiment: Bile acids in culture medium by LC-MS; assay type: cell-based, human; settings: for level of GCA after 48 h / level of cholic acid after 48 h / level of glycochenodeoxycholic acid 3-glucuronide after 48 h / level of glycochenodeoxycholic acid after 48 h / level of taurocholic acid after 48 h: 0 μM DCF = 100, relative EIC
# Summary of the method: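 Perfused LiverChip cocultures of cryopreserved primary human hepatocytes and Kupffer cells (10:1, 600,000 cells/well) in WEM with 100 nM hydrocortisone. Test compound in DMSO (0.5% v/v final) or LPS 1 µg/ml added from day 5, refreshed at 48 h medium changes. d5-GCA internal standard added before extraction. Bile acids in medium at 48 h by accurate MS peak area (EIC%) relative to vehicle = 100. Mean of two technical replicates.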
# [7] = system: primary human hepatocyte and Kupffer cell cocultures; experiment: Albumin secretion; assay type: cell-based; settings: high DCF concentrations (>50×), measured 48 hours after each dose
# Summary of the method: (§1)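 Cryopreserved primary human hepatocytes and Kupffer cells (10:1, 600,000 cells/well) were cocultured in perfused LiverChip scaffolds (1.0 µl/s), with hydrocortisone-containing (100 nM) WEM from day 3. Test compound in DMSO (0.5% v/v final) was given from day 5 and redosed at each 48-hour medium change, ±LPS 1 µg/ml. Medium was sampled 48 hours after each dose for albumin (ELISA) and LDH activity; n = 3, S.D.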
# [8] = system: primary human hepatocyte and Kupffer cell cocultures; experiment: LDH release in the LiverChip; assay type: cell-based
# Summary of the method: as §1
# [9] = system: proteins in hepatocyte-Kupffer cell coculture medium; experiment: Shotgun proteomics of secreted proteins, spectral counting; assay type: cell-based, human; settings: 440 μM DCF
# Summary of the method: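 Perfused hepatocyte–Kupffer cell coculture medium was collected from control and 440 μM test compound cultures on days 5 and 7 and depleted of albumin. Proteins were taken up in 8 M urea/50 mM ABC with ProteaseMAX, reduced with DTT (56°C, 30 min) and alkylated with IAA (30 min, room temperature, dark). Fractions were cleaned on C18, analysed by shotgun LC-MS/MS and quantified by spectral counting.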
# [10] = DCF clearance / PK in the LiverChip, one-compartment model; assay type: in vitro ADME; settings: human
compound,measurement,setting,value
"O=C(O)Cc1ccccc1Nc1c(Cl)cccc1Cl [DCF, diclofenac]",underprediction of predicted CLh versus in vivo plasma clearance,[1],< 7 fold
same,binding to the LiverChip components,[2],no detectable binding
same,"ln2 iTRAQ value, Haptoglobin",[3],0.5
same,"ln2 iTRAQ value, α1 antiproteinase",[3],1.0
same,"ln2 iTRAQ value, α2 macroglobulin",[3],−1.0
same,IC50,[4],227 µM
same,in vivo plasma clearance,"[5]; human, ref http://www.capkr.man.ac.uk",3.8 ml/min per kilogram
same,Cmax,[5]; recommended dose of DCF in humans,4.4 µM
same,DCF-induced toxicity as assessed by suppression of GCA production,"[6]; 0, 44, 110, 220 and 440 µM DCF",continuous dose-response relationship
same,level of GCA after 48 h,[6]; 110 μM DCF,57%
same,level of cholic acid after 48 h,[6]; 110 μM DCF,66%
same,level of glycochenodeoxycholic acid 3-glucuronide after 48 h,[6]; 110 μM DCF,69%
same,level of glycochenodeoxycholic acid after 48 h,[6]; 110 μM DCF,50%
same,level of taurocholic acid after 48 h,[6]; 110 μM DCF,77%
same,level of GCA after 48 h,[6]; 440 μM DCF,2%
same,level of cholic acid after 48 h,[6]; 440 μM DCF,12%
same,level of glycochenodeoxycholic acid 3-glucuronide after 48 h,[6]; 440 μM DCF,14%
same,level of glycochenodeoxycholic acid after 48 h,[6]; 440 μM DCF,15%
same,level of taurocholic acid after 48 h,[6]; 440 μM DCF,10%
same,albumin secretion,[7],declined after a single dose
same,LDH release,"[8]; high DCF concentrations (>50×), measured 48 hours after each dose",became more pronounced after the second dose
same,number of proteins different between control and DCF-treated samples,[9]; day 5,13 proteins
same,"number of additional proteins elevated, not identified in the control",[9]; day 7,68 proteins
same,half-life at 4.4 µM,[10],14.6 h
lipopolysaccharide [LPS],"ln2 iTRAQ value, Amyloid β A4 protein isoform b",[3],−1.7
same,"ln2 iTRAQ value, Angiotensinogen",[3],3.7
same,"ln2 iTRAQ value, Ceruloplasmin",[3],3.8
same,"ln2 iTRAQ value, Complement component C3",[3],5.1
same,"ln2 iTRAQ value, Haptoglobin",[3],3.8
same,"ln2 iTRAQ value, Hypothetical protein",[3],3.9
same,"ln2 iTRAQ value, Leucine-rich α2-glycoprotein",[3],2.8
same,"ln2 iTRAQ value, Liver carboxylesterase 1 isoform a",[3],2.4
same,"ln2 iTRAQ value, Retinol binding protein 4",[3],5.0
same,"ln2 iTRAQ value, Serum albumin",[3],3.9
same,"ln2 iTRAQ value, Transferrin",[3],3.0
same,"ln2 iTRAQ value, Transthyretin",[3],1.3
same,"ln2 iTRAQ value, Vitamin D binding protein",[3],2.1
same,"ln2 iTRAQ value, α1-acid glycoprotein 1",[3],7.0
same,"ln2 iTRAQ value, α1-acid glycoprotein 2",[3],5.0
same,"ln2 iTRAQ value, α1-antitrypsin",[3],4.2
same,"ln2 iTRAQ value, α1 antiproteinase",[3],4.2
same,"ln2 iTRAQ value, α2-HS glycoprotein",[3],1.5
same,effect of LPS together with DCF on drug toxicity (bile acid production),"[6]; LPS alone, DCF, LPS plus DCF",synergistic effect
same,effect of LPS codosing on toxicity profile of DCF,"[8]; gross markers of functionality and cell death, LPS 1 µg/ml",does not significantly change the toxicity profile
